Measurements taken from ChEMBL document CHEMBL2163274, “Heterocyclic methylsulfone hydroxamic acid LpxC inhibitors as Gram-negative antibacterial agents” (Bioorg Med Chem Lett, 2012).
≈ marks a conversion by molar mass, not a printed value.

How the values were obtained:
Pseudomonas aeruginosa [1] = test: Antibacterial activity against quinolone-resistant Pseudomonas aeruginosa PA3060; assay type: functional
In short: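 MIC (µg/ml) against quinolone-resistant P. aeruginosa PA-3060, run alongside efflux-competent strains PAO1 and PA-7 and the multi-efflux-pump knockout PA-3919. Some analogs were tested as racemates.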

Pseudomonas aeruginosa [2] = test: Antibacterial activity against Pseudomonas aeruginosa PA7; assay type: functional
In short: (§1)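 MIC in µg/ml against P. aeruginosa strains with fully functioning efflux pumps. PAO1 is wild type and efflux pump competent.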

Pseudomonas aeruginosa [3] = test: Antibacterial activity against Pseudomonas aeruginosa PAO1; assay type: functional; in short: as §1
Pseudomonas aeruginosa [4] = test: Antibacterial activity against multi efflux pump knock out Pseudomonas aeruginosa PA3919; assay type: functional
In short: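 MIC in µg/ml against P. aeruginosa PA-3919, which lacks multiple efflux pumps. The strain is used to tell whether a compound is a substrate of these pumps.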

[5] = biological target: T1, UDP-3-O-acyl-N-acetylglucosamine deacetylase (Pseudomonas aeruginosa, UniProt B5ATN6); test: Inhibition of Pseudomonas aeruginosa LpxC
T1 sequence (B5ATN6 whole entry): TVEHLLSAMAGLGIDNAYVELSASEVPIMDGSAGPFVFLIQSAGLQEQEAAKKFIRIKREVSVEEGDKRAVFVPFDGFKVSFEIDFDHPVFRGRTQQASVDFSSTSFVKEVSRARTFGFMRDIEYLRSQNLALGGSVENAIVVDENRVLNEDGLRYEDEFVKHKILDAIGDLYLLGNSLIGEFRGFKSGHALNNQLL

Acinetobacter baumannii = test: Antibacterial activity against Acinetobacter baumannii; assay type: functional
Escherichia coli = test: Antibacterial activity against Escherichia coli; assay type: functional
[6] = Lipophilicity, log D of the compound at pH 7.4; assay type: physicochemical; details: buffer
Pseudomonas aeruginosa [7] = test: Antibacterial activity against Pseudomonas aeruginosa; assay type: functional
Klebsiella pneumoniae = test: Antibacterial activity against Klebsiella pneumoniae; assay type: functional
[8] = Fraction unbound in human plasma; assay type: ADME, cell-free

| SMILES | MIC (Pseudomonas aeruginosa [1]) [µg/mL] | MIC (Pseudomonas aeruginosa [2]) [µg/mL] | MIC (Pseudomonas aeruginosa [3]) [µg/mL] | MIC (Pseudomonas aeruginosa [4]) [µg/mL] | IC50 [5] [nM] | MIC90 (Acinetobacter baumannii) [µg/mL] | MIC90 (Escherichia coli) [µg/mL] | logD [6] | MIC90 (Pseudomonas aeruginosa [7]) [µg/mL] | MIC90 (Klebsiella pneumoniae) [µg/mL] | fraction unbound [8] |
| --- | --- | --- | --- | --- | --- | --- | --- | --- | --- | --- | --- |
| C[C@@](CCn1cc(-c2cccc(Cl)c2Cl)nn1)(C(=O)NO)S(C)(=O)=O | 4 (≈ 9.82 µM) | 4 (≈ 9.82 µM) | 2 (≈ 4.91 µM) | < 0.06 | 1.95 |  |  |  |  |  |  |
| COc1cccc(-c2cc(CC[C@](C)(C(=O)NO)S(C)(=O)=O)on2)c1F | 8 (≈ 20.7 µM) | 4 (≈ 10.4 µM) | 2 (≈ 5.18 µM) | < 0.06 | 5.32 |  |  |  |  |  |  |
| C[C@@](CCn1cc(-c2ccc(Cl)cc2F)nn1)(C(=O)NO)S(C)(=O)=O | 1 (≈ 2.56 µM) | 1 (≈ 2.56 µM) | 0.5 (≈ 1.28 µM) | 0.008 (≈ 0.0205 µM) | 0.657 | > 32 | 1 (≈ 2.56 µM) | 1.34 | 1 (≈ 2.56 µM) | 2 (≈ 5.12 µM) |  |
| CC(CCc1cc(-c2ccccc2F)on1)(C(=O)NO)S(C)(=O)=O (racemic) | 2 (≈ 5.61 µM) | 2 (≈ 5.61 µM) | 1 (≈ 2.81 µM) | 0.06 (≈ 0.168 µM) | 8.31 |  |  |  |  |  |  |
| COc1ccc(-c2cn(CC[C@](C)(C(=O)NO)S(C)(=O)=O)nn2)c(Cl)c1 | 8 (≈ 19.9 µM) | 8 (≈ 19.9 µM) | 8 (≈ 19.9 µM) | 0.125 (≈ 0.31 µM) | 4.71 |  |  |  |  |  |  |
| C[C@@](CCn1ccc(-c2ccccc2)cc1=O)(C(=O)NO)S(C)(=O)=O | 2 (≈ 5.49 µM) | 1 (≈ 2.74 µM) |  | 0.06 (≈ 0.165 µM) |  |  |  | 0.8 |  |  |  |
| COc1ccc(-c2cc(CC[C@](C)(C(=O)NO)S(C)(=O)=O)no2)c(F)c1 | 1 (≈ 2.59 µM) | 0.5 (≈ 1.29 µM) | 0.5 (≈ 1.29 µM) | 0.125 (≈ 0.323 µM) | 2.32 |  |  |  |  |  |  |
| CC(CCc1cc(-c2cccc(F)c2)on1)(C(=O)NO)S(C)(=O)=O (racemic) | 4 (≈ 11.2 µM) |  |  | < 0.06 | 6.75 |  |  |  |  |  |  |
| C[C@@](CCc1ccc(-c2ccccc2)cc1)(C(=O)NO)S(C)(=O)=O | 1 (≈ 2.88 µM) | 1 (≈ 2.88 µM) |  |  |  |  |  | 2.24 |  |  |  |
| CC(CCn1ncc(-c2ccccc2)n1)(C(=O)NO)S(C)(=O)=O (racemic) | 64 (≈ 189 µM) | 32 (≈ 94.6 µM) | 32 (≈ 94.6 µM) | 0.5 (≈ 1.48 µM) | > 100 |  |  |  |  |  |  |
| C[C@@](CCn1cc(-c2ccccc2)nn1)(C(=O)NO)S(C)(=O)=O | 4 (≈ 11.8 µM) | 2 (≈ 5.91 µM) | 1 (≈ 2.96 µM) | 0.03 (≈ 0.0887 µM) | 0.85 |  |  |  |  |  |  |
| COc1ccc(-c2cc(CC[C@](C)(C(=O)NO)S(C)(=O)=O)on2)c(F)c1 | 2 (≈ 5.18 µM) | 2 (≈ 5.18 µM) | 1 (≈ 2.59 µM) | < 0.06 | 4.4 | 32 (≈ 82.8 µM) | 4 (≈ 10.4 µM) | 1.23 | 4 (≈ 10.4 µM) | 8 (≈ 20.7 µM) | 0.072 |
| CC(CCc1nc(-c2ccccc2)no1)(C(=O)NO)S(C)(=O)=O (racemic) | > 64 | 32 (≈ 94.3 µM) | 16 (≈ 47.1 µM) | 0.5 (≈ 1.47 µM) | > 100 |  |  |  |  |  |  |
| Cc1ccc(-c2cn(CC[C@](C)(C(=O)NO)S(C)(=O)=O)nn2)cc1 | 8 (≈ 22.7 µM) | 4 (≈ 11.4 µM) | 2 (≈ 5.68 µM) | 0.125 (≈ 0.355 µM) | 1.39 |  |  |  |  |  |  |
| C[C@@](CCc1cc(-c2ccccc2)no1)(C(=O)NO)S(C)(=O)=O | 2 (≈ 5.91 µM) | 1 (≈ 2.96 µM) | 0.5 (≈ 1.48 µM) | < 0.06 | 3.02 | > 32 | 1 (≈ 2.96 µM) | 0.99 | 2 (≈ 5.91 µM) | 4 (≈ 11.8 µM) | 0.013 |
| C[C@@](CCc1cc(-c2ccccc2)on1)(C(=O)NO)S(C)(=O)=O | 1 (≈ 2.96 µM) | 0.5 (≈ 1.48 µM) | 0.5 (≈ 1.48 µM) | < 0.06 | 0.511 | > 32 | 4 (≈ 11.8 µM) | 1.31 | 2 (≈ 5.91 µM) | 32 (≈ 94.6 µM) | 0.016 |
| C[C@@](CCn1cc(-c2ccc(Cl)c(F)c2)nn1)(C(=O)NO)S(C)(=O)=O | 2 (≈ 5.12 µM) | 2 (≈ 5.12 µM) | 2 (≈ 5.12 µM) | 0.06 (≈ 0.154 µM) | 0.912 |  |  |  |  |  |  |
| C[C@@](CCn1cc(-c2ccccc2)cn1)(C(=O)NO)S(C)(=O)=O | 2 (≈ 5.93 µM) | 1 (≈ 2.96 µM) | 0.5 (≈ 1.48 µM) | 0.015 (≈ 0.0445 µM) | 1.61 | > 256 | 32 (≈ 94.8 µM) | 1.04 | 4 (≈ 11.9 µM) | > 64 | 0.048 |
| C[C@@](CCn1cc(-c2ccc(Cl)c(Cl)c2)nn1)(C(=O)NO)S(C)(=O)=O | 2 (≈ 4.91 µM) | 2 (≈ 4.91 µM) | 1 (≈ 2.46 µM) | < 0.06 | 1.67 |  |  |  |  |  |  |
| Cc1ccc(-c2cc(CCC(C)(C(=O)NO)S(C)(=O)=O)on2)cc1 (racemic) | 2 (≈ 5.68 µM) | 2 (≈ 5.68 µM) | 1 (≈ 2.84 µM) | < 0.06 | 2.93 |  |  |  |  |  |  |
| CC(CCc1cn(-c2ccccc2)nn1)(C(=O)NO)S(C)(=O)=O (racemic) | 32 (≈ 94.6 µM) | 16 (≈ 47.3 µM) | 8 (≈ 23.6 µM) | 0.5 (≈ 1.48 µM) | 3 |  |  |  |  |  |  |
| CC(CCc1cc(-c2cccc(F)c2F)no1)(C(=O)NO)S(C)(=O)=O (racemic) | 4 (≈ 10.7 µM) | 2 (≈ 5.34 µM) | 2 (≈ 5.34 µM) | < 0.06 | 6.81 |  |  |  |  |  |  |
| C[C@@](CCn1cc(-c2ccc(F)c(F)c2)nn1)(C(=O)NO)S(C)(=O)=O | 4 (≈ 10.7 µM) | 4 (≈ 10.7 µM) | 4 (≈ 10.7 µM) | 0.06 (≈ 0.16 µM) | 1.87 |  |  |  |  |  |  |
| CC(CCc1cc(-c2ccccc2)n[nH]1)(C(=O)NO)S(C)(=O)=O (racemic) | > 64 | > 64 | > 64 | 4 (≈ 11.9 µM) | > 100 |  |  |  |  |  |  |
| C[C@@](CCn1cc(-c2cccc(F)c2F)nn1)(C(=O)NO)S(C)(=O)=O | 8 (≈ 21.4 µM) | 4 (≈ 10.7 µM) | 4 (≈ 10.7 µM) | 0.125 (≈ 0.334 µM) | 8.08 |  |  |  |  |  |  |
| CC(CCc1cc(-c2cccc(Cl)c2Cl)on1)(C(=O)NO)S(C)(=O)=O (racemic) | 2 (≈ 4.91 µM) |  |  | 0.06 (≈ 0.147 µM) | 2.66 |  |  |  |  |  |  |
| COc1ccc(-c2cn(CC[C@](C)(C(=O)NO)S(C)(=O)=O)nn2)c(F)c1 | 4 (≈ 10.4 µM) | 2 (≈ 5.18 µM) | 2 (≈ 5.18 µM) | 0.06 (≈ 0.155 µM) | 1.2 | > 32 | 16 (≈ 41.4 µM) | 1.36 | 4 (≈ 10.4 µM) | > 32 | 0.085 |
| CC(CCc1cnn(-c2ccccc2)c1)(C(=O)NO)S(C)(=O)=O (racemic) | 64 (≈ 190 µM) | 32 (≈ 94.8 µM) | 8 (≈ 23.7 µM) | 0.5 (≈ 1.48 µM) | 13.5 |  |  |  |  |  |  |
| CC(CCc1nnc(-c2ccccc2)[nH]1)(C(=O)NO)S(C)(=O)=O (racemic) | > 64 | > 64 | > 64 | 64 (≈ 189 µM) | > 100 |  |  |  |  |  |  |
